Assay results from ChEMBL document CHEMBL3745659, “Synthesis and Characterization of 4,11-Diaminoanthra[2,3-b]furan-5,10-diones: Tumor Cell Apoptosis through tNOX-Modulated NAD(+)/NADH Ratio and SIRT1” (J Med Chem, 2015).
Calls of active or inactive are those of the source. The rule behind the calls is not given here.

Key:
AGS [1] = test: Upregulation of phosphorylated p53 level in human AGS cells at 1 and 5 uM after 24 hrs by Western blot analysis; assay type: functional, cell-based
AGS [2] = test: Induction of apoptosis in human AGS cells assessed as late apoptotic cells at 10 uM after 24 hrs by annexin V-FITC staining-based flow cytometric analysis (Rvb=5.5%); assay type: functional
Summary of the method: (§1)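 AGS cells exposed to compound for 24 h; Annexin V-FITC staining and flow cytometry used to give percentage of apoptotic cells; mean ± S.E. from at least three independent experiments.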

[3] = molecular target: T1, NAD-dependent protein deacetylase sirtuin-1 (Homo sapiens) (UniProt Q96EB6); test: Inhibition of human recombinant SIRT1 deacetylase activity using Arg-His-Lys-Lys(epsilon-acetyl)-AMC as substrate at 5 uM incubated for 45 mins by fluorescence analysis
T1 sequence (whole entry): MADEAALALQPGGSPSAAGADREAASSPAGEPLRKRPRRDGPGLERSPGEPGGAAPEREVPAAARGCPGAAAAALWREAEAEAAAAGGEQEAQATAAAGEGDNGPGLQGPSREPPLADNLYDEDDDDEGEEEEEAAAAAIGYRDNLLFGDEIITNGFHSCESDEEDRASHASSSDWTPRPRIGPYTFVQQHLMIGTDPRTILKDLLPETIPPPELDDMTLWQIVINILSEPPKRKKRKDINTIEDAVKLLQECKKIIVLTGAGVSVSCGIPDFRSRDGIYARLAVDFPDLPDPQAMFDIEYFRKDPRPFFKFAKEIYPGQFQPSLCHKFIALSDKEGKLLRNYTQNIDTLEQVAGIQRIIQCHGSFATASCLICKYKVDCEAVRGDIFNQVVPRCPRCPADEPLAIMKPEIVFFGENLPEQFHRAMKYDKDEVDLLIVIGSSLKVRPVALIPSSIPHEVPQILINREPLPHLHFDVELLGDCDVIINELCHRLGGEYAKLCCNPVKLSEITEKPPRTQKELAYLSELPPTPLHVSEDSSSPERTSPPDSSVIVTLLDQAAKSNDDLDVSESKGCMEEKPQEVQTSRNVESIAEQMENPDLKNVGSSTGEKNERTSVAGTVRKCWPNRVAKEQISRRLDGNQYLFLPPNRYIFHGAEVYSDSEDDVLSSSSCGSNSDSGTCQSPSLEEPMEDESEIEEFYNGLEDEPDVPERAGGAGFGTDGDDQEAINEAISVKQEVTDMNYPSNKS

AGS [4] = test: Induction of apoptosis in human AGS cells assessed as early apoptotic cells at 10 uM after 24 hrs by annexin V-FITC staining-based flow cytometric analysis (Rvb=9.8%); assay type: functional; summary of the method: as §1
K562 [5] = test: Antiproliferative activity against human K562 cells after 72 hrs by MTT assay; assay type: functional, cell-based; settings: K562, 72 h
AGS [6] = test: Downregulation of tNOX protein level in human AGS cells at 1 and 5 uM after 24 hrs by Western blot analysis; assay type: functional, cell-based
AGS [7] = test: Induction of apoptosis in human AGS cells assessed as necrotic cells at 10 uM after 24 hrs by annexin V-FITC staining-based flow cytometric analysis (Rvb=1.1%); assay type: functional
[8] = molecular target: T2, DNA topoisomerase 1 (Homo sapiens) (UniProt P11387); test: Inhibition of Top1 (unknown origin)-mediated relaxation of pBR322 DNA at 2.5 uM incubated for 30 mins by ethidium bromide staining-based gel electrophoresis assay
T2 sequence (whole entry): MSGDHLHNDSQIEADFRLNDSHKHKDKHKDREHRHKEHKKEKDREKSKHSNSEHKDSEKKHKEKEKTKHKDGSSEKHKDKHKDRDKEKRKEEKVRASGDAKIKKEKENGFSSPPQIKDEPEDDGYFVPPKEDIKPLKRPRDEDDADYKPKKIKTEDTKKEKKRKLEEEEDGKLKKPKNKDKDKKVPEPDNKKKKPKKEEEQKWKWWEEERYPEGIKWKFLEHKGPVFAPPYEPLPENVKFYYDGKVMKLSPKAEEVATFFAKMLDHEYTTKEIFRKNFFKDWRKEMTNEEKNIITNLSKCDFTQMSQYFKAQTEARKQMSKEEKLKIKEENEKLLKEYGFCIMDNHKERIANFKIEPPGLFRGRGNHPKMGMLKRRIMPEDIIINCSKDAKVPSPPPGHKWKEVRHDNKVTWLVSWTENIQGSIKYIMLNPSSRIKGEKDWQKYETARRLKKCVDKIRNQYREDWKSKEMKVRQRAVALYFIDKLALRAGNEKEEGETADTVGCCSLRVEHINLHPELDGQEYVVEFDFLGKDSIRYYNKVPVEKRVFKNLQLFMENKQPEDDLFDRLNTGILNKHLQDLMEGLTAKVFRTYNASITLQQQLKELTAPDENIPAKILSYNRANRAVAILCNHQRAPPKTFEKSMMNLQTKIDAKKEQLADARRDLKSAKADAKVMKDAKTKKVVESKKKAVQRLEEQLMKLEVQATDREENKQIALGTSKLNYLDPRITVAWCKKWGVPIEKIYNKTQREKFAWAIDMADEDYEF
Summary of the method: (§2)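 Supercoiled pBR322 plasmid treated with Top1 without drug or with compound at 0.5, 2.5 or 10 µM; camptothecin as reference; relaxation assessed by gel electrophoresis.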

AGS [9] = test: Downregulation of Bid protein level in human AGS cells after 24 hrs by Western blot analysis; assay type: functional, cell-based
AGS [10] = test: Downregulation of SIRT1 protein level in human AGS cells at 1 and 5 uM after 24 after 24 hrs by Western blot analysis; assay type: functional, cell-based
CCRF-CEM = test: Antiproliferative activity against human CEM cells after 72 hrs by MTT assay; assay type: functional, cell-based
AGS [11] = test: Induction of apoptosis in human AGS cells assessed as viable cells at 10 uM after 24 hrs by annexin V-FITC staining-based flow cytometric analysis (Rvb=83.7%); assay type: functional; settings: read-out: Activity; summary of the method: as §1
AGS [12] = test: Increase in intracellular NAD+/NADH ratio in human AGS cells at 5 uM incubated for 5 mins; assay type: functional, cell-based
[13] = Antiproliferative activity against human K562/4 cells after 72 hrs by MTT assay; assay type: functional, cell-based; settings: K562/4, 72 h
AGS [14] = test: Upregulation of total p53 level in human AGS cells at 1 and 5 uM after 24 hrs by Western blot analysis; assay type: cell-based
K562 [15] = test: Resistance index, ratio of IC50 for human K562/4 cells to IC50 for human K562 cells; assay type: functional
L1210 = test: Antiproliferative activity against mouse L1210 cells after 72 hrs by MTT assay; settings: L1210, 72 h
AGS [16] = test: Induction of apoptosis in human AGS cells assessed as early apoptotic cells at 5 uM after 24 hrs by annexin V-FITC staining-based flow cytometric analysis (Rvb=9.8%); assay type: functional; summary of the method: as §1
AGS [17] = test: Induction of apoptosis in human AGS cells after 24 hrs by annexin V-FITC staining-based flow cytometric analysis; assay type: functional, cell-based; summary of the method: as §1
AGS [18] = test: Induction of apoptosis in human AGS cells assessed as late apoptotic cells at 5 uM after 24 hrs by annexin V-FITC staining-based flow cytometric analysis (Rvb=5.5%); assay type: functional; summary of the method: as §1
[19] = molecular target: DNA topoisomerase 2-alpha (Homo sapiens) (UniProt P11388); test: Inhibition of Top2 (unknown origin)-mediated relaxation of pBR322 DNA at 0.1 to 2.5 uM incubated for 30 mins by ethidium bromide staining-based gel electrophoresis assay
[20] = Antiproliferative activity against human HCT116 cells after 72 hrs by MTT assay; assay type: functional, cell-based; settings: HCT-116, 72 h
AGS [21] = test: Induction of apoptosis in human AGS cells assessed as viable cells at 5 uM after 24 hrs by annexin V-FITC staining-based flow cytometric analysis (Rvb=83.7%); assay type: functional; settings: read-out: Activity; summary of the method: as §1
AGS [22] = test: Upregulation of acetylated p53 level in human AGS cells at 1 and 5 uM after 24 hrs by Western blot analysis; assay type: functional, cell-based
AGS [23] = test: Upregulation of caspase3-directed PARP cleavage in human AGS cells at 5 uM after 24 hrs by Western blot analysis; assay type: functional, cell-based
HeLa = test: Antiproliferative activity against human HeLa cells after 72 hrs by MTT assay; assay type: functional, cell-based
AGS [24] = test: Induction of apoptosis in human AGS cells assessed as necrotic cells at 5 uM after 24 hrs by annexin V-FITC staining-based flow cytometric analysis (Rvb=1.1%); assay type: functional
[25] = molecular target: T2, DNA topoisomerase 1 (Homo sapiens); test: Inhibition of Top1 (unknown origin)-mediated relaxation of pBR322 DNA at 0.5 uM incubated for 30 mins by ethidium bromide staining-based gel electrophoresis assay; summary of the method: as §2

DNA topoisomerase 2-alpha (Homo sapiens), sequence (P11388 whole entry): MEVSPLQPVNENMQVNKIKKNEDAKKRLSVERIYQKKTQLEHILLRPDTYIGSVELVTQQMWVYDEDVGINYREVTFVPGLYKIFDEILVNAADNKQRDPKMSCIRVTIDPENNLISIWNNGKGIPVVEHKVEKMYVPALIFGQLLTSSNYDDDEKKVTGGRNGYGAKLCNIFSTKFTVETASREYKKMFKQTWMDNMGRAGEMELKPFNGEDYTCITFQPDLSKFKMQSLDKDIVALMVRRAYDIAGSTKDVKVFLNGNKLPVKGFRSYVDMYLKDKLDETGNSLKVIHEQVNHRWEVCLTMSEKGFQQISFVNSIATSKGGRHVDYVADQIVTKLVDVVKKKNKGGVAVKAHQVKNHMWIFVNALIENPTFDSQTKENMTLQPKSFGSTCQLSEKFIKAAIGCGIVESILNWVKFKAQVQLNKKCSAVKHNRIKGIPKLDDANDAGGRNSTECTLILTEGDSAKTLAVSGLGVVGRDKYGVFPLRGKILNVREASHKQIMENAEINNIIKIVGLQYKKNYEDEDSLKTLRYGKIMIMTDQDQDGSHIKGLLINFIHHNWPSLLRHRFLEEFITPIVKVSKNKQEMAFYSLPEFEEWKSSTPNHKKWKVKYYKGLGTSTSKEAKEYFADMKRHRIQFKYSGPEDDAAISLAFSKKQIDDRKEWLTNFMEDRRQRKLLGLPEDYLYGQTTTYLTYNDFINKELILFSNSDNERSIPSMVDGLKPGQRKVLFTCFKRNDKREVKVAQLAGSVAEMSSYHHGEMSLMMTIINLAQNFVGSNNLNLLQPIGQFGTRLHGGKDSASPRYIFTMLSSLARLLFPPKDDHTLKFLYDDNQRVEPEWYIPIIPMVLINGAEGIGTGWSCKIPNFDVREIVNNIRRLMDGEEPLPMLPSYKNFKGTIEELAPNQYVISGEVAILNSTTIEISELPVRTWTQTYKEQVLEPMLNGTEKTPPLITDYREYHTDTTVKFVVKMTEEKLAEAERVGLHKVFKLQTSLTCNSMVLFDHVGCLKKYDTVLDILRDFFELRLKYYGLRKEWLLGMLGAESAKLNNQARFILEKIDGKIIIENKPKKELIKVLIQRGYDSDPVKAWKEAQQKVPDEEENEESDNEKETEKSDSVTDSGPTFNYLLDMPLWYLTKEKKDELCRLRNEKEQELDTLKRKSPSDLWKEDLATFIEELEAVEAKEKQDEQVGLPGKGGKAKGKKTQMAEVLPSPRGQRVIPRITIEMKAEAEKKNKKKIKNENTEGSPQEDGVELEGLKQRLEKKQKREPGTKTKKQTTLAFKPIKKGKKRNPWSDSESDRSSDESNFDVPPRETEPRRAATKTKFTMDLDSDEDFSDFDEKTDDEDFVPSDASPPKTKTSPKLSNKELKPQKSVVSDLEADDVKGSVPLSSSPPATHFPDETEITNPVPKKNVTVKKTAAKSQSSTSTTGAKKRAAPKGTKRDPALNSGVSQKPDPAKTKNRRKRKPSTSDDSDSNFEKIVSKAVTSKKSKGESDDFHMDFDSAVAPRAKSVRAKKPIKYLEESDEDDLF

SMILES: N=C(N)NCCNc1c2c(c(NCCNC(=N)N)c3occc13)C(=O)c1ccccc1C2=O
- Activity (AGS [1]): inactive
- Activity (AGS [2]): 3%
- inhibition [3]: inactive
- Activity (AGS [4]): 10.5%
- IC50 (K562 [5]): 1.65 µM
- Activity (AGS [6]): inactive
- Activity (AGS [7]): 1.5%
- inhibition [8]: Active
- Activity (AGS [9]): inactive
- Activity (AGS [10]): inactive
- IC50 (CCRF-CEM): 9.02 µM
- viability at 10 µM (AGS [11]): 84.9%
- Activity (AGS [12]): Active
- IC50 [13]: 6.53 µM
- Activity (AGS [14]): Not Active
- Ratio IC50 (K562 [15]): 3.98
- IC50 (L1210): 5.54 µM
- Activity (AGS [16]): 8.6%
- Activity (AGS [17]): inactive
- Activity (AGS [18]): 4.2%
- inhibition [19]: Active
- IC50 [20]: 1.02 µM
- viability at 5 µM (AGS [21]): 86.3%
- Activity (AGS [22]): inactive
- Activity (AGS [23]): inactive
- IC50 (HeLa): 3.27 µM
- Activity (AGS [24]): 1%
- inhibition [25]: Active
